Data taken from ChEMBL document CHEMBL1143918, “Novel coumarin glycoside and phenethyl vanillate from Notopterygium forbesii and their binding affinities for opioid and dopamine receptors” (Bioorg Med Chem, 2008).

Columns and labels:
Type in all cases: cell-based
Mu-type opioid receptor = Mu-type opioid receptor (Rattus norvegicus, UniProt P33535); assay: Displacement of [3H]diprenorphine from rat mu opioid receptor expressed in CHO cells
Summary of the method: (§1)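 Competitive inhibition of [3H]diprenorphine binding to human KOR, rat MOR or mouse DOR stably expressed in CHO cells. Compounds screened at 10 μM; those displacing >50% were tested over a concentration range and Ki calculated from competitive inhibition curves.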

[1] = target: Delta-type opioid receptor (Mus musculus, UniProt P32300); assay: Displacement of [3H]diprenorphine from mouse delta opioid receptor expressed in CHO cells; summary of the method: as §1
Chain of Delta-type opioid receptor (P32300 whole entry): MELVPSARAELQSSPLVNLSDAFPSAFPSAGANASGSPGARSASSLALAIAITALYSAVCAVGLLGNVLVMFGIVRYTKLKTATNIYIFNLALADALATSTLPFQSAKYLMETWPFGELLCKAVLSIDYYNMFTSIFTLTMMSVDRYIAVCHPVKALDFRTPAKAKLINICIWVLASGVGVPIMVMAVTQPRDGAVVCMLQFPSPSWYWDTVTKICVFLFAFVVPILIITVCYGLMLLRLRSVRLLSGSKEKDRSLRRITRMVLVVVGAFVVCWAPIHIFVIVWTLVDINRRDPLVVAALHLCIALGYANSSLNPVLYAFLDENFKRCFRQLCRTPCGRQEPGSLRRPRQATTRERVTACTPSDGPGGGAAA

[2] = target: Kappa-type opioid receptor (Homo sapiens, UniProt P41145); assay: Displacement of [3H]diprenorphine from human kappa opioid receptor expressed in CHO cells; summary of the method: as §1
Chain of Kappa-type opioid receptor (P41145 whole entry): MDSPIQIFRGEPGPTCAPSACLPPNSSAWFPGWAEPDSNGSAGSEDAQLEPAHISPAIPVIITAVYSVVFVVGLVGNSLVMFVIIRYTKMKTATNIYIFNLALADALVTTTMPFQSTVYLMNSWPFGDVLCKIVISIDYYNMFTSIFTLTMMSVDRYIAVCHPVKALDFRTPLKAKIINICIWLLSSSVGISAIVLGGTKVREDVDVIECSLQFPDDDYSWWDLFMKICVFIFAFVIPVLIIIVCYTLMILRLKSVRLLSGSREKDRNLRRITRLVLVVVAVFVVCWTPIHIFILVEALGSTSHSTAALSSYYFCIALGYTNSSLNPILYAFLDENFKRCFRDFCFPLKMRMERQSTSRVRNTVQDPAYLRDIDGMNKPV

D(1A) dopamine receptor = D(1A) dopamine receptor (Rattus norvegicus, UniProt P18901); assay: Displacement of [3H]SCH-23390 from rat HA-tagged D1 dopamine receptor expressed in CHO cells
Chain of D(1A) dopamine receptor (P18901 whole entry): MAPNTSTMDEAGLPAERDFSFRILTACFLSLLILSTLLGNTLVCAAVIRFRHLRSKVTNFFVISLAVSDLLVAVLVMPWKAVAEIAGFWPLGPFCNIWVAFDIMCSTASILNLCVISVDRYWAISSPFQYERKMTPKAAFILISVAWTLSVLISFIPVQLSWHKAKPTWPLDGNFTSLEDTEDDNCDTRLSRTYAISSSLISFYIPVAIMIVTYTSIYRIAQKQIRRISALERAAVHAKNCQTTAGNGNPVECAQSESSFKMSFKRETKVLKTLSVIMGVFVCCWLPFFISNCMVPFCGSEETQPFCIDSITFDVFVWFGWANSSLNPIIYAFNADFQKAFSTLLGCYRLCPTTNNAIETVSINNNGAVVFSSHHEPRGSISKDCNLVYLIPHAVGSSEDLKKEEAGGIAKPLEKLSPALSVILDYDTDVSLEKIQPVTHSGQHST
Summary of the method: (§2)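 Membranes from CHO cells stably expressing HA-tagged rat D1 receptor; cells grown in DMEM/F12 with 10% fetal calf serum and hygromycin B at 37°C, 5% CO2. Binding: 0.2 nM [3H]SCH23390 in 50 mM Tris-HCl, 1 mM EGTA, pH 7.4, room temperature, 1 h, duplicate. Fluphenazine (10 μM) defined nonspecific binding. Screened at 10 μM; compounds displacing >50% taken to Ki from competition curves.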

[3] = target: D(1A) dopamine receptor (Rattus norvegicus) (UniProt P18901); assay: Displacement of [3H]SCH-23390 from rat HA-tagged D1 dopamine receptor expressed in CHO cells at 10 uM; summary of the method: as §2
Chain of D(1A) dopamine receptor (Rattus norvegicus) (P18901 whole entry): as above

Chain of Mu-type opioid receptor (P33535 whole entry): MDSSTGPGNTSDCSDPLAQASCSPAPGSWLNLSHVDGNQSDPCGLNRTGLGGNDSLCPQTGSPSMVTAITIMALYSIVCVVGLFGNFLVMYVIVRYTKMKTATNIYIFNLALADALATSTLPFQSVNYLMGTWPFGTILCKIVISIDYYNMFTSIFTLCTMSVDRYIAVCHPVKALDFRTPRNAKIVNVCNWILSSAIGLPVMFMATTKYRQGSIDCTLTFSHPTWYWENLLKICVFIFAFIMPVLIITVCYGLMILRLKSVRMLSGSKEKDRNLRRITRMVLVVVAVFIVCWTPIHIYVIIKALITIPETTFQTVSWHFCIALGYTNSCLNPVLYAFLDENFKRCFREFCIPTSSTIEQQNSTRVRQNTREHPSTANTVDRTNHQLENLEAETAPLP

Structure (SMILES)	Ki (Mu-type opioid receptor)	Ki [1]	Ki [2]	Ki (D(1A) dopamine receptor)	Activity [3]
CC(C)=CC(O)C/C(C)=C/COc1ccc2ccc(=O)oc2c1 (centres undefined) [ANISOCOUMARIN H]	> 10 µM	> 10 µM	2.6 µM	> 10 µM	–
C=C[C@@H](O)C#CC#C[C@@H](O)/C=C\CCCCCCC [FALCARINDIOL]	1.13 µM	1.1 µM	2.51 µM	0.192 µM	> 50%
CC(C)=CC(O)C/C(C)=C/COc1c2ccoc2cc2oc(=O)ccc12 (centres undefined) [NOTOPTEROL]	> 10 µM	> 10 µM	> 10 µM	1.42 µM	> 50%
